High-throughput results: PubChem, The Scripps Research Institute Molecular Screening Center
PRMT1 inh – inhibitors of human PRMT1; recombinant PRMT1, activity-based probe fluorescence polarization; inhibition, % at 2.79 µM; actives 1.3% (n = 370,000);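 active = inhibition above about 21% made by adding two undisclosed values, limit read from the data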
MBD2 DNA inh – inhibitors of human MBD2 binding to methylated oligonucleotide. Q9UBB5. TR-FRET. inhibition, % at 4.4 µM. actives 0.31% (n = 370,000). AID 686964; in the data active = inhibition above about 13%
LEDGF integ inh – blocks HIV-1 LEDGF/p75-dependent DNA integration; TR-FRET IN-LEDGF/p75 DNA integration, Eu/Cy5; inhibition, % at 3.7 µM; actives 0.64% (n = 370,000); AID 743269;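 active = inhibition above the screen-wide mean plus 3 SD, cut at about 13% in these data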;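 also: signal is the Cy5 over europium emission ratio at 671 and 618 nm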
RBBP9 inh – human RBBP9 hydrolase inhibition | actives 0.2% (n = 220,000) | O75884 | inhibition, % at 7.94 µM | recombinant RBBP9, FP-Rh probe fluorescence polarization;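 active = inhibition above the campaign mean of all tested compounds plus 3 SD, cut at about 14% in these data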
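Test system: recombinant human RBBP9; Timing: 30 min then 45 min, 25 °C; Detection: fluorescence polarization; Control set: RBBP9 with DMSO as uninhibited control, no-protein wells as full inhibition; Compound dosing: one concentration, 7.94 µM nominal, 0.794% DMSO; Probe or stimulus: FP-Rh activity-based probe, 375 nM before mixing.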
UHRF1 binding – blocks human UHRF1 binding to methylated DNA | UHRF1 binding to methylated oligo, TR-FRET | Q96T88 | actives 0.75% (n = 370,000) | inhibition, % at 4.4 µM | AID 687016; in the data active = inhibition above about 21%;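 also: UHRF1 SRA domain binding a hemimethylated CpG hairpin DNA probe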
ABHD5-PLIN5 inh – ABHD5-PLIN5 protein interaction inhibition; Q00G26+Q8WTS1; actives 0.78% (n = 360,000); AID 602281; Split G. princeps luciferase complementation, luminescence, 4 h; inhibition, % at 4 µM;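 active = inhibition above the mean inhibition across every tested compound plus 3 SD, cut at about 22% in these data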
Hits are given with their value; n = inactive; x = no result shown. This is a sample that favours compounds with a hit; in the whole collection about 3.1% have one here.

SMILES	PRMT1 inh	MBD2 DNA inh	LEDGF integ inh	RBBP9 inh	UHRF1 binding	ABHD5-PLIN5 inh
Oc1ccc(O)c(Cc2nc3ccccc3s2)c1	49.4	n	n	n	n	n
CC(=O)OC[C@]1(OC(C)=O)C[C@@]23CC[C@H]4[C@@](C)(CCC[C@@]4(C)C(=O)O)[C@@H]2CC[C@@H]1C3	n	n	n	n	n	n
COc1ccc(CCNC(=O)c2cc(-c3ccc(Cl)c(Cl)c3)oc2C)cc1	n	n	n	n	22	n
Cc1cc2c(nc1C)CCCN2S(=O)(=O)c1ccc(C(F)(F)F)cc1	n	n	n	x	n	x
CC(C)(C)CCN1CCC[C@H](NC(=O)COc2ccc(F)c(Cl)c2)C1	n	n	n	x	n	x
COC(=O)COc1c(/C=C\c2nc(O)c([N+](=O)[O-])c(=O)[nH]2)cccc1OC	n	n	n	x	n	n
CCCC(=Nc1ccccc1)C1=C(O)C(C(=O)OC)C(C)(C)CC1=O (configuration not stated)	n	n	n	n	n	n
COc1cccc(CNC(=O)c2ccc(CS(=O)(=O)Cc3ccccc3C)o2)c1	n	n	n	x	24	n
CC(C)(C)c1ccc(O)c(N=Cc2cc(Br)ccc2O)c1	21.3	n	n	n	n	n
CCc1nc(N2CCN(C(=O)c3ccco3)CC2)c(C#N)c2c1COC(C)(C)C2	n	n	n	x	n	n
CCOC(=O)CC[C@H]1CC[C@]2(CCCN(S(=O)(=O)C3CCCCC3)C2)O1	n	n	n	x	42.3	x
Nc1nc(SCc2ccc(Br)cc2)[nH]c(=O)c1-c1ccccc1	n	n	n	n	29	n
CCN(CC)CCC#CC(O)(c1ccccc1)C1CCCCC1 (configuration not stated)	n	n	n	n	n	n
CC(SC(=S)N1CCCC1)C(=O)O (configuration not stated)	n	n	n	n	24	n
COc1cc(-n2c(C)nc3cc(C(=O)N4CCCN(C(C)=O)CC4)ccc32)cc(OC)c1OC	n	n	n	x	n	x
COC(=O)c1cc2c(c3c4cc(F)ccc4n(S(=O)(=O)c4ccccc4)c13)C(=O)N(C)C2	n	n	n	x	n	x
Cc1ccc(-c2cc(C(=O)N=Nc3c(O)[nH]c4ccccc34)[nH]n2)cc1C	n	n	n	x	n	x
COc1cc(C(=S)N2CCOCC2)ccc1OC(=O)c1cccc(C)c1	n	n	n	x	24	n
C=CCN1C(=O)[C@@H](CC(=O)NCc2ccc(C)o2)[C@]2(C(=O)OC)CCCCC=C12	n	n	n	x	n	x
O=C(CNc1ccc2ccccc2c1)N/N=C/c1ccncc1	21.6	n	n	x	n	n
COc1ccc(S(=O)(=O)Nc2ccc3c(c2)C(=O)N([C@H](C)CO)C[C@H](C)[C@@H](CN(C)C(=O)Nc2ccc(F)cc2)OCCCC[C@H](C)O3)cc1	n	n	n	x	n	n
CCOC(=O)C1CCCN(C2=C(NS(=O)(=O)c3ccc(Br)cc3)C(=O)c3ccccc3C2=O)C1 (configuration not stated)	n	n	22	x	n	n
Cc1cc(C)c(S(=O)(=O)/N=C2/C=C(Sc3ncn[nH]3)C(=O)c3ccccc32)cc1C	81	n	42	n	n	n
COc1ccc2c(c1)[C@@]1(OCCC=C[C@H]1C)C(=O)N2Cc1ccccc1C(F)(F)F	n	n	n	x	n	x
C/C=C/C=C\C(=O)Nc1cccc(C2=NOC3(C2)C[C@@H](C(N)=O)N(C(=O)c2cc([N+](=O)[O-])cc([N+](=O)[O-])c2)C3)c1 (some centres not stated)	23	n	n	x	n	n
SMILES	PRMT1 inh	MBD2 DNA inh	LEDGF integ inh	RBBP9 inh	UHRF1 binding	ABHD5-PLIN5 inh
CC(O)(CC(=O)CC(=O)c1ccccc1)c1ccccc1 (configuration not stated)	n	n	n	x	43	n
COc1cccc(CNC(=O)[C@H]2CCCN2C(=O)[C@H]2CCCN2C(=O)c2ccccc2)c1	n	n	n	x	n	x
O=C(N/N=C/c1ccc(F)cc1)c1ccccc1	n	n	n	n	27.1	n
NC(=O)c1ccc(SCC(=O)OCC(=O)N2CCN(C(=O)c3ccco3)CC2)c([N+](=O)[O-])c1	22	n	n	x	n	n
CCOC(=O)NC(=S)c1ccc[nH]1	n	n	n	n	23	n
Cc1ccccc1N1CCN(C2CCCN(C(=O)CCN3CCCCC3=O)C2)CC1 (configuration not stated)	n	n	n	x	24	n
COC(=O)[C@]12C[C@H](CC(=O)NCCc3ccccc3OC)C(=O)N(CCC3=CCCCC3)C1=C[C@H](COCc1ccccc1)O[C@@H]2C	n	n	n	x	n	x
C=CC[C@]12C[C@@]3(O[C@H](c4ccc(C(F)(F)F)cc4)N=C3C[C@H](c3ccc(OC)cc3)[C@H]1C)N(Cc1ccncc1)C2=O	n	n	n	x	n	x
Cc1nc(NC2CCCC2)c2nnn(Cc3ccccc3)c2n1	n	n	n	x	n	x
CC(C)(C)c1ccc(-c2nnc3sc(-c4ccccn4)nn23)cc1	22	n	n	n	n	n
C[C@@H]1COc2cc(NCCO)ccc2S(=O)(=O)N1	n	n	n	x	22	x
C[C@@H]1CCN(C2CC2)S(=O)(=O)c2c(cccc2N2CC[C@H](N(C)C)C2)O1	n	n	n	x	n	x
CCC(NC(=O)Nc1ccc(O)cc1)(C(F)(F)F)C(F)(F)F	n	n	15.1	24.0	n	n
C#CCNC(=O)C[C@H]1C[C@@]2(C(=O)OC)C(=C[C@H](C(C)(C)C)O[C@@H]2C)N(Cc2ccccc2)C1=O	n	n	n	x	n	x
CC1CCCN(Cc2c(O)ccc3c2O/C(=C\c2ccco2)C3=O)C1 (configuration not stated)	22	n	29	n	n	n
CCOC(=O)c1c(N)c2cc([N+](=O)[O-])ccc2n1C	n	n	n	n	n	n
Cc1cc2c(c(=O)n1Cc1ccccn1)C(c1ccc3c(c1)OCO3)C(C#N)=C(N)O2 (configuration not stated)	n	n	n	n	n	n
O=c1[nH]c(/C=C/c2ccccc2F)nc2ccccc12	n	n	n	x	n	n
O=C(Nn1cnnc1)c1ccc(Cl)c([N+](=O)[O-])c1	n	n	n	n	25	n
COc1ccc(C2Nc3ccccc3C(=O)N2Cc2cccnc2)cc1COc1c(C)cccc1C (configuration not stated)	n	n	n	x	n	x
CC(C)(C)OC(=O)N1CCC[C@@H]1C(=O)N1CCC[C@H]1C(=O)NCc1ccccc1	n	n	n	x	n	x
CCCCC[n+]1cccc2c3ccccc3ccc21	n	n	n	n	n	n
CC(C)(C)OC(=O)N1CCC[C@@H]1C(=O)N1CCC[C@@H]1C(=O)NCc1ccccc1	n	14.8	n	x	n	x
COC1(OC)C(/C=C/c2ccc(C)cc2)C(C#N)(C#N)C1(OC)OC (configuration not stated)	n	n	n	n	21.1	22.0
FC(F)(F)c1ccc(Cn2ccc3ccc(-c4ccc5ccn(Cc6ccc(C(F)(F)F)cc6)c5c4)cc32)cc1	n	n	n	x	n	x
Cc1cc(NS(=O)(=O)c2ccc(NC(=O)CSc3nc4ncc(Br)cc4[nH]3)cc2)nc(C)n1	n	n	n	n	39.1	n
